ChEMBL document CHEMBL4513216, “Probing the Open Global Health Chemical Diversity Library for Multistage-Active Starting Points for Next-Generation Antimalarials” (ACS Infect Dis, 2020)

Test: Toxicity liver stage against HepG2, at 10uM
Type: cell-based
Parameters: test concentration 10 uM, cell line HepG2-A16-CD81EGFP
Details: human, HepG2-A16-CD81EGFP cells; read-out: INHIBITION
In short: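 Uninfected HepG2-A16-CD81EGFP cells, 3 × 10^3 per well, 1536-well, plated on prespotted compound at 10 μM final, parasite-free screening media added to match infected plates; puromycin 10 μM positive, DMSO 0.5% negative; run in parallel with 48 h PbLuc assay at 37 °C, 5% CO2; viability by CellTiter-Glo luminescence, normalized to controls.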

Row | SMILES | cytotoxicity at 10 µM [%]
1 | CCC[C@H]1CN(S(=O)(=O)c2ccc(CC)s2)C[C@@H]1N | 4.69
2 | COc1cc(-c2nccn2CCn2cccn2)cc2c1OCO2 | -3.81
3 | Cc1noc(C)c1CN1C[C@H](OCC(=O)N(C)C)[C@H]2COC[C@H]21 | 7.61
4 | CNS(=O)(=O)c1ccc(C(=O)N2CCCC(n3cccn3)C2)cc1 (centres undefined) | -7.95
5 | O=C(N1CCCC1)N1CCC(c2nccn2Cc2cscn2)CC1 | 4.8
6 | Cc1nc(N(C)C)nc(C)c1NS(=O)(=O)c1ccc(OC(F)(F)F)cc1 | 7.23
7 | Cc1ccc(C)c(CN(C)Cc2nnc3ccccn23)c1 | -10.5
8 | CCn1cc(Br)c(C(=O)NCc2ccccc2)n1 | 7.61
9 | Cc1ccc(C(NC(=O)Cc2nc3ncccn3n2)C2CC2)cc1 (centres undefined) | 5.06
10 | Cn1cncc1-c1nnc([C@H]2CCN(C3CCOCC3)C2)o1 | -3.46
11 | C1CCc2nnc(CNc3nc(C4CC4)nc4c3CCNCC4)n2CC1 | -7.39
12 | COc1cccc(-c2n[nH]cc2CNCC2CCS(=O)(=O)C2)c1 (centres undefined) | -3.54
13 | COc1ccc(-c2cn([C@H](CO)CC(C)C)nn2)cn1 | -2.03
14 | CCC(CC)C(CNC(=O)Nc1cc(C)nn1C)N1CCOCC1 (centres undefined) | 1.74
15 | Cc1cc(NCCN)nc2ccccc12 | 2.09
16 | CC(C)N(CCNC(=O)c1[nH]nc2ccc(I)cc12)C(C)C | -41.1
17 | CC(=O)NC(C)C(=O)N(Cc1ccc(C)c(C)c1)C1CC1 (centres undefined) | 8.77
18 | CS(=O)(=O)N1CC[C@H]2O[C@H](C(=O)NCc3cccnc3)CC[C@H]21 | -7.24
19 | COc1ccc(-n2cc3[nH]c(=O)n(C(C)C)n3c2=O)cc1 | 2.03
20 | O=C1CN(C(=O)CC2c3ccccc3CCc3ccccc32)CCN1 | 9.98
21 | O=C(NCCc1cccnc1)Nc1cc(C(F)(F)F)c[nH]c1=O | -12.2
22 | Oc1nc(N2CCCC2)nc2nccc(-c3ccccn3)c12 | 1.36

Row | SMILES | cytotoxicity at 10 µM [%]
23 | CC(C(=O)NCc1ccnc(OC2CCCC2)c1)n1cncn1 (centres undefined) | 10.4
24 | COCC1CCCCN1Cc1nc(-c2ccoc2)oc1C (centres undefined) | 1.93
25 | Cc1cnccc1-c1cnn(CCNC(=O)c2ccncc2)c1C1CC1 | 6.95
26 | N#CC(NC(=O)CC1CCSCC1)c1cnn(-c2ccccc2)c1 (centres undefined) | 6.1
27 | CC1CCC2(CC1)NC(=O)c1cc(Br)ccc1-n1nnnc12 (centres undefined) | 10.1
28 | CCc1nc(CCNC(=O)NC2CCC(=O)N(C)C2)sc1C (centres undefined) | 2.78
29 | O=C(O)C1(Cc2cc(-c3ccc(F)cc3F)no2)CCOCC1 | 3.37
30 | COCCCN1Cc2cccc(NC(=O)c3ccccc3C)c2C1 | 13.4
31 | Cc1nc(CN(C)C2CCN(CCc3ccccn3)C2)no1 (centres undefined) | -3.85
32 | Cc1nnc(CN(C)CCOc2cccc(Cl)c2)o1 | 12.8
33 | CCN(CC)S(=O)(=O)CC(=O)N1CCc2ccc(Cl)cc21 | -5.42
34 | Cc1cc(CN2CCC(CNC(=O)C3(c4ccccc4)CC3)C2)[nH]n1 (centres undefined) | -145
35 | Cc1nc(CN2CC[C@H]3[C@H]2CCN3c2ncccn2)cs1 | -0.603
36 | Cc1noc(C)c1CN1CCO[C@H]2[C@H](Oc3ncccc3F)CC[C@@H]21 | 2.93
37 | CC(C)(N)C(=O)N1CCC(c2nccnc2Oc2ccccc2F)CC1 | -13.9
38 | O=C(CCc1cn[nH]c1)N1C[C@@H](CN2CCCCCC2)[C@@H](CO)C1 | 2.62
39 | CN(C)CCNC(=O)c1nc2c(o1)CN(C(=O)c1cccnc1)C2 | 0.109
40 | CC(C)c1nc2n(n1)CC(NCc1ncc(C(C)(C)C)o1)CC2 (centres undefined) | -17.8
41 | CCOc1cc(=O)n2c(c1C(=O)OCc1cccc(C)c1)CCCC2 | -15.1
42 | CN(Cc1ccsc1)C(=O)c1nc(N2CCCC2)ncc1Cl | -45.5
43 | COc1cc(C2CC(=O)Nc3c2nc2n3CCCC2)cc2c1OCO2 (centres undefined) | -6.67
44 | CN1C(=O)CCC12CCN(S(=O)(=O)c1ccccc1)CC2 | -9.75

Row | SMILES | cytotoxicity at 10 µM [%]
45 | CCN(C(=O)c1ccc(-c2ccccc2)nc1C)C1CC(=O)NC1=O (centres undefined) | -4.18
46 | O=c1[nH]nc2c(S(=O)(=O)N3CCCCCC3)cccn12 | 2.1
47 | Cc1cnn(CC2CCCN2Cc2nc(C)c3ccccc3n2)c1 (centres undefined) | -8.94
48 | NC(=O)C1=NC2=NS(=O)(=O)c3ccccc3N2N1Cc1ccccc1Cl | -10.9
49 | O=c1nc(SCc2ccncc2)c2c(n1CCO)CCC2 | 6.9
50 | CCC[C@H]1CN(CCS(C)(=O)=O)C[C@@H]1NC(=O)c1ccccn1 | 1.13
51 | COc1ccccc1-c1nnc([C@H]2CCN(C(C)=O)C2)o1 | 4.71
52 | CCC[C@H]1CN(Cc2ccc(N(C)C)nc2)C[C@@H]1NS(=O)(=O)CC | -11.9
53 | COc1ccc(C(=O)NCC(=O)N(Cc2ccsc2)C2CC2)cc1OC | 0.995
54 | COc1ccc(CCN2CCOC(Cn3nc(C)nc3C)C2)cc1 (centres undefined) | 2.29
55 | Cn1nc(COCC2CC2)c2c1CCN(Cc1ccco1)C2 | -1.77
56 | Cc1cc(=O)[nH]c(SC(C)C(=O)N2CCC(c3ncc[nH]3)CC2)n1 (centres undefined) | -16.2
57 | COC(=O)CCCNC(=O)N1CCc2c([nH]c3ccc(Cl)cc23)C1 | 9.43
58 | COc1ccccc1OCc1cc(C(=O)N2C[C@@H](C)O[C@@H](C)C2)n[nH]1 | -4.91
59 | CCCn1nc2c(cc1=O)CN(Cc1nnc(C3CC3)o1)CC2 | 2.11
60 | Cc1ncc(C(=O)N2CCOC(C(=O)N3CCCCCC3)C2)c(C)n1 (centres undefined) | 3.67
61 | Cc1cccc(NC(=O)c2cnc(C3CCCNC3)cn2)n1 (centres undefined) | 3.04
62 | CCOC(C)C(=O)N1CCCN(Cc2csc(CC)n2)CC1 (centres undefined) | -13
63 | O=C(C1=CCCC1)N1CCO[C@H]2[C@@H](OCC3CC3)CC[C@@H]21 | -5.66
64 | Cc1nc2cc(=O)[nH]n2c(C)c1CNC(=O)c1cnn(C(C)(C)C)c1 | -4.01
65 | Fc1ccccc1CN1C[C@H](OCC2CCOCC2)[C@H]2OCCC[C@H]21 | -2.4
66 | O=C(C1CCCCC1)N1C[C@H]2CNC[C@H]2C1 | -11.9

Row | SMILES | cytotoxicity at 10 µM [%]
67 | COc1ccc(C(C(=O)O)N2CCN(C3CCCC3)CC2)cc1C (centres undefined) | -8.77
68 | COc1ccccc1OCCCc1cncc(C(N)=O)c1 | -115
69 | Cc1noc(C)c1S(=O)(=O)NC(=O)COc1ccc2c(c1)CCC2 | -3.07
70 | Cc1csc(CCNC(=O)N2CCC(NC(=O)OC(C)(C)C)CC2)n1 | 1.23
71 | NC(=O)C1(Cc2ccccc2-c2ccccc2)CCCN(CC2CC2)C1 (centres undefined) | 1.67
72 | Fc1cnc(N2CC[C@@H](N3CCOCC3)[C@@H]2Cc2cccnc2)nc1 | 11.7
73 | CC(c1nc(C(C)(C)C)no1)N1CCC(N2CCCC2)CC1 (centres undefined) | 3.63
74 | O=C(NCc1ncc(-c2ccccc2)o1)NC1CCC(O)CC1 (centres undefined) | -41.8
75 | CN(Cc1cc(C2CC2)on1)C(=O)CN1CC(c2ccccc2)CC1=O (centres undefined) | -6.72
76 | Cc1occc1C(=O)N1CCCN(Cc2cnn(C(C)C)c2)CC1 | -5.62
77 | N#Cc1ccc(CN2CCCC2Cn2cccn2)cc1 (centres undefined) | -2.96
78 | CCc1nc(C2CCCN2Cc2nc(Cc3ccccc3)no2)no1 (centres undefined) | 3.12
79 | Cc1ncsc1C(=O)N(C)Cc1cccc(Cl)c1 | -1.27
80 | Cc1cc(CNC(=O)CCc2c(C)nc3cc(O)nn3c2C)no1 | -3.27
81 | NC(=O)C(NC(=O)COC1CCCCC1)c1ccccc1 (centres undefined) | -4.65
82 | COc1cccc(CNCc2cccnc2)c1 | -1.13
83 | CN1CCN(Cc2ccncc2)C(=O)C12CCN(c1nccs1)CC2 | -2.82
84 | O=C(Nc1ccc(CCN2CCOCC2)cc1)C1CCCC1 | -16
85 | Cc1cncc(C(=O)N2CCOc3nc(C)ccc32)c1 | 5.19
86 | Cc1cc(F)ccc1OC1(C(=O)O)CCN(Cc2cccnc2N)CC1 | -1.83
87 | Cn1ccnc1CN1CCc2onc(COCC3CC3)c2C1 | 6.86
88 | Cc1cc(N2CCOCC2)ccc1NC(C)c1nc(C(C)(C)C)no1 (centres undefined) | -12.7

Row | SMILES | cytotoxicity at 10 µM [%]
89 | CCN1CCOC(CNCc2ccc(OC)c(F)c2)C1 (centres undefined) | 1.79
90 | COCC1CN(S(=O)(=O)c2ccc(C)cc2)Cc2c1cnn2C (centres undefined) | -5.37
91 | COCCN1C[C@H]2[C@@H](C1)N(C(=O)CCc1ccccc1)CC[C@H]2OC | 4.78
92 | c1cncc(CN2CCc3c(nnn3CC3CC3)C2COCC2CC2)c1 (centres undefined) | 3.88
93 | O=C(C1CCCC1)N1CCO[C@H]2[C@H](OCC3CCOCC3)CC[C@@H]21 | 5.05
94 | CC(=O)N1CCCC2(CCN(C(=O)c3nn(C)c4ccccc34)CC2)C1 | 2.26
95 | Cc1cc(C)n(CC(=O)N2CCCCC2CCN(C)C)c(=O)n1 (centres undefined) | -14.7
96 | CC[C@@]1(O)CCN(C(=O)CCc2cnn(C)c2)C[C@H]1O | -0.634
97 | O=C(Nc1cccc(N2CCOCC2)c1)N[C@H](CO)c1ccccc1 | -8.1
98 | Cn1cc(CN2C[C@@H]3CN(C(=O)c4cccn4C)CCO[C@@H]3C2)cn1 | -110
99 | O=C(NCc1n[nH]c2c1CCCCC2)c1cnn2c1CCCC2 | 13.6
100 | Cc1cc(C)nc(N2CCN(Cc3nccn3C)CC2)n1 | -20.9
101 | COC(=O)c1cnn(-c2cc(Oc3cccc(C)c3)ncn2)c1N | 34.1
102 | CCc1ccccc1OC1CN(C(=O)c2sccc2N)C1 | 14.4
103 | CCN(c1ccc(C(=O)N2CCCC2)cc1)S(=O)(=O)CC | -9.75
104 | O=C(c1cc(Cl)c2c(c1)OCO2)N1CCN(c2ccccn2)CC1 | -2.67
105 | Cc1c(C(=O)N2CCC2(C)C)nnn1-c1cccc2cnccc12 | -2.15
106 | Nc1ccnc(N2C[C@H](O)[C@@H](N3CCN(c4ccccn4)CC3)C2)n1 | 6.7
107 | Cc1ccc2nc(NCCCN3CCCCCC3=O)n(C)c(=O)c2c1 | 7.04
108 | CC(C)c1noc(CCNC(=O)NCC2Cc3ccccc3O2)n1 (centres undefined) | 7.4
109 | COc1ccc(CNC(=O)NCC(O)(c2cccs2)C2CC2)cc1 (centres undefined) | 0.227
